In brackets after ≈: the same amount, converted by molar mass.

The values that follow come from ChEMBL document CHEMBL2177000, “Pharmacokinetic optimization of class-selective histone deacetylase inhibitors and identification of associated candidate predictive biomarkers of hepatocellular carcinoma tumor response” (J Med Chem, 2012).

The nature of data set [1]: Clearance in mouse liver microsomes at 1 uM incubated for 10 mins by LC-MS/MS method. In kind it is ADME, Microsome. The essentials: (§1)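 Liver microsomes (human or mouse, 0.5 mg/mL) in 100 mM potassium phosphate pH 7.4 with 1 μM compound, prewarmed 10 min at 37 °C, started with NADPH (10 mM); stopped at 0, 3, 6, 9, 15, 30 min with ice-cold methanol containing tolbutamide internal standard; LC-MS/MS. Hepatic clearance (mL/min/kg) calculated from intrinsic clearance.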

Data set [2] in a line: Clearance in BALB/C mouse at 10 mg/kg, po or 2 mg/kg, iv by LC-MS/MS method. In kind it is ADME, organism-based. The following applies: in vivo. The method in brief: (§2)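 Female-unspecified BALB/C nude mice (15−20 g, N = 16 per arm); iv bolus 2 mg/kg in 5% DMSO/40% PEG400/55% saline and/or oral gavage 10 mg/kg as 0.445% microcrystalline cellulose microsuspension. Blood sampled at nine (iv) or eight (po) time points into sodium heparin tubes; plasma by LC-MS/MS; noncompartmental analysis.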

A short description of data set [3]: Half life in BALB/C mouse at 10 mg/kg, po or 2 mg/kg, iv by LC-MS/MS method. Format: ADME, organism-based. The following applies: BALB/C, in vivo. The essentials:
as §2

A short description of data set [4]: AUC in BALB/C mouse at 10 mg/kg, po or 2 mg/kg, iv by LC-MS/MS method. Format: ADME, organism-based, Plasma. Particulars: BALB/C, plasma. The method in brief: as §2
The nature of data set [5]: Cmax in BALB/C mouse at 10 mg/kg, po or 2 mg/kg, iv by LC-MS/MS method. Format: ADME, organism-based. Particulars: BALB/C, in vivo. The method in brief:
as §2

Data set [6] in a line: Volume of distribution at steady state in BALB/C mouse at 10 mg/kg, po or 2 mg/kg, iv by LC-MS/MS method. In kind it is ADME, organism-based. Details: unit not given here. The following applies: in vivo, read-out: Vdss. The method in brief: (§3)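 Single-dose PK: iv bolus 2 mg/kg in 5% DMSO/40% PEG400/55% saline and/or oral gavage 10 mg/kg as 0.445% microcrystalline cellulose microsuspension; BALB/C nude mice (15−20 g, N = 16 per arm) or male Sprague−Dawley rats (250 ± 20 g, N = 3). Blood at eight (po) or nine (iv) time points into sodium heparin, plasma by LC-MS/MS, noncompartmental analysis.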

Data set [7] in a line: Oral bioavailability in BALB/C mouse at 10 mg/kg by LC-MS/MS method. Format: ADME, organism-based. The following applies: BALB/C, in vivo. The essentials: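 Bioavailability from single-dose iv (2 mg/kg, 5% DMSO/40% PEG400/55% saline) and oral gavage (10 mg/kg, 0.445% microcrystalline cellulose microsuspension) studies in BALB/C nude mice (N = 16 per arm); plasma at eight (po) or nine (iv) time points, LC-MS/MS, noncompartmental analysis.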

A short description of data set [8]: Tmax in BALB/C mouse at 10 mg/kg, po or 2 mg/kg, iv by LC-MS/MS method. Particulars: BALB/C, in vivo. Format: ADME, organism-based. The essentials:
as §3

The target in data set [9] is Histone deacetylase (Homo sapiens) (UniProt Q13547+O15379+Q9UBN7+Q92769+Q9UQL6+Q8WUI4+Q9BY41+Q96DB2+P56524+Q9UKV0+Q969S8). Nature of the data set: Inhibition of Class 1 histone deacetylase in human HeLa cells assessed as induction in p21 protein expression at 3 uM incubated for 16 hrs by luciferase reporter gene assay relative to HDAC inhibitor entinostat. Format: cell-based. Set-up: scale not given: the % may be the effect or the level left.

Data set [10] in a line: Clearance in human liver microsomes at 1 uM incubated for 10 mins by LC-MS/MS method. In kind it is ADME, Microsome. The method in brief: as §1
The nature of data set [11]: Solubility in 50 mM phosphate buffer at pH 6.5 by HPLC method. In kind it is physicochemical. The essentials: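 10 mM DMSO stock dried, residue redissolved in 50 mM phosphate buffer pH 6.5, stirred 1 h and shaken 2 h, left overnight, filtered and analysed by HPLC against calibration standards of 50−500 μM diluted from the DMSO stock.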

With `CC(C)(CO)N1C[C@H](C(=O)Nc2ccc(Cl)cc2)[C@@H](c2ccc(/C=C/C(=O)Nc3ccccc3N)cc2)C1` (racemic), the results for the CLhep predicted at 1 µM in data set [1] and in [10] were 40 mL/min/kg and 12 mL/min/kg, respectively. Further, in [2], the clearance came out at 27 mL/min/kg. The half-life in data set [3] is 1.1 h. In data set [4], this molecule returned an AUC of 743 ng·h/mL. In data set [5], the peak concentration (Cmax) came to 337 ng/mL. Further, the Vd in data set [6] was 6.6. Also, the bioavailability in [7] was determined as 12%. The Tmax in data set [8] was found to be 2 h. For the same molecule, the Activity in data set [9] came out at 260%.

Turning to `CN(C)[C@H]1CCN(C(C(=O)Nc2ccc(C(F)(F)F)cc2)c2ccc(/C=C/C(=O)Nc3ccccc3N)cc2)C1` (some centres not stated), in data set [1], the CLhep predicted at 1 µM is 34 mL/min/kg. The clearance in data set [2] was 67 mL/min/kg. Further, the solubility in [11] amounted to 610 µg/mL (≈ 1110 µM). For the same molecule, in data set [7], the bioavailability came out at 21%. Moreover, the Activity in data set [9] came out at 216%.

As to `Nc1ccccc1NC(=O)/C=C/c1ccc(C(NCCO)C(=O)Nc2ccc(C(F)(F)F)cc2)cc1` (racemic), the CLhep predicted at 1 µM in data set [1] was 33 mL/min/kg. The same molecule displayed a clearance in data set [2] of 49 mL/min/kg. The solubility in [11] turned out to be 5 µg/mL (≈ 10 µM). The same molecule had a bioavailability in data set [7] of 71%. Besides, in data set [9], the Activity is 117%.

Consider `CC(C)N1C[C@H](C(=O)Nc2ccc(Cl)cc2)[C@@H](c2ccc(/C=C/C(=O)Nc3ccccc3N)cc2)C1` (racemic), for which the CLhep predicted at 1 µM in [1] was 38 mL/min/kg. The clearance in data set [2] is 86 mL/min/kg. In data set [3], this molecule gave a half-life of 5.4 h. For the same molecule, in data set [4], the AUC was determined as 2080 ng·h/mL. The same molecule had a Cmax in data set [5] of 331 ng/mL. Besides, the Vd in [6] was 32. The bioavailability in [7] is 100%. The time of peak concentration (Tmax) in [8] is 2 h. For the same molecule, in [9], the Activity came out at 230%.

`CC(C)(C)N1C[C@H](C(=O)Nc2ccc(Cl)cc2)[C@@H](c2ccc(/C=C/C(=O)Nc3ccccc3N)cc2)C1` (racemic): the values for the CLhep predicted at 1 µM in data set [1] and in data set [10] were 20 mL/min/kg and 8 mL/min/kg, respectively. The same molecule returned a clearance in data set [2] of 60 mL/min/kg. For the same molecule, the half-life in [3] is 6.8 h. For the same molecule, the AUC in data set [4] stood at 813 ng·h/mL. The molecule further returned a Cmax in data set [5] of 113 ng/mL. Besides, the Vd in data set [6] came to 31. Further, in data set [7], the bioavailability was 59%. In addition, in [8], the Tmax is 2 h. Moreover, the Activity in [9] was 160%.

Regarding `CN1C[C@H](C(=O)Nc2ccc(F)c(F)c2)[C@@H](c2ccc(/C=C/C(=O)Nc3ccccc3N)cc2)C1` (racemic), the CLhep predicted at 1 µM in [1] is 46 mL/min/kg. Further, in [2], the clearance amounted to 53 mL/min/kg. In data set [3], this molecule had a half-life of 4 h. The AUC in data set [4] was found to be 911 ng·h/mL. In data set [5], this molecule yielded a Cmax of 262 ng/mL. Moreover, the Vd in data set [6] is 7.2. Besides, the bioavailability in [7] came out at 29%. In data set [8], the Tmax stood at 1 h. Moreover, the Activity in data set [9] is 180%.

In the case of `Nc1ccccc1NC(=O)/C=C/c1ccc(C(C(=O)Nc2ccc(Br)cc2)N2CC[C@H](O)C2)cc1` (some centres not stated), in data set [1], the CLhep predicted at 1 µM is 52 mL/min/kg. The clearance in data set [2] was 8 mL/min/kg. Also, the solubility in data set [11] was 5 µg/mL (≈ 9.34 µM). This molecule also showed a bioavailability in data set [7] of 13%. Besides, the Activity in data set [9] came to 150%.

`Nc1ccccc1NC(=O)/C=C/c1ccc(C(NCCN2CCOCC2)C(=O)Nc2ccc(C(F)(F)F)cc2)cc1` (racemic): the CLhep predicted at 1 µM in data set [1] was 78 mL/min/kg. Further, in data set [2], the clearance turned out to be 122 mL/min/kg. This molecule registered a solubility in data set [11] of 32 µg/mL (≈ 56.4 µM). In addition, in [7], the bioavailability was found to be 11%. Further, the Activity in [9] was found to be 100%.

For `Nc1ccccc1NC(=O)/C=C/c1ccc([C@H]2CN(CC(F)(F)F)C[C@@H]2C(=O)Nc2ccc(Cl)cc2)cc1` (racemic), the CLhep predicted at 1 µM in data set [1] is 35 mL/min/kg; in data set [10] it was 15 mL/min/kg. Further, the Activity in data set [9] was 100%.

Consider `CN1C[C@H](C(=O)N2CCCCC2)[C@@H](c2ccc(/C=C/C(=O)Nc3ccccc3N)cc2)C1` (racemic), for which the CLhep predicted at 1 µM in data set [1] was 42 mL/min/kg; in data set [10] it was 9 mL/min/kg. Besides, in [9], the Activity is 10%.

In the case of `N#CCN1C[C@H](C(=O)Nc2ccc(Cl)cc2)[C@@H](c2ccc(/C=C/C(=O)Nc3ccccc3N)cc2)C1` (racemic), the CLhep predicted at 1 µM in [1] is 51 mL/min/kg; in data set [10] it was 17 mL/min/kg. Further, the Activity in [9] was 190%.

For `COc1cccc(NC(=O)[C@H]2CN(C)C[C@@H]2c2ccc(/C=C/C(=O)Nc3ccccc3N)cc2)c1` (racemic), the figures for the CLhep predicted at 1 µM in data set [1] and in data set [10] were 65 mL/min/kg and 14 mL/min/kg, respectively. Moreover, the Activity in [9] came out at 170%.

As to `CN1C[C@H](C(=O)Nc2ccc(Cl)cc2)[C@@H](c2ccc(/C=C/C(=O)Nc3ccccc3N)nc2)C1` (racemic), the figures for the CLhep predicted at 1 µM in data set [1] and in data set [10] were 38 mL/min/kg and 12 mL/min/kg, respectively. In [9], the Activity was greater than 300%.

Regarding `CN1C[C@H](C(=O)Nc2cccnc2)[C@@H](c2ccc(/C=C/C(=O)Nc3ccccc3N)cc2)C1` (racemic), the CLhep predicted at 1 µM was 41 mL/min/kg in data set [1] and 10 mL/min/kg in [10]. For the same molecule, the Activity in data set [9] came to 80%.

As for `CN1C[C@H](C(=O)Nc2ccccc2)[C@@H](c2ccc(/C=C/C(=O)Nc3ccccc3N)cc2)C1` (racemic), the CLhep predicted at 1 µM in data set [1] was 67 mL/min/kg; in [10], 7 mL/min/kg. Further, the Activity in data set [9] is 270%.

For the molecule `Nc1ccccc1NC(=O)/C=C/c1ccc([C@H]2CN(C3CCOCC3)C[C@@H]2C(=O)Nc2ccc(Cl)cc2)cc1` (racemic), the CLhep predicted at 1 µM in data set [1] is 44 mL/min/kg; in data set [10], 12 mL/min/kg. Also, the clearance in [2] amounted to 39 mL/min/kg. Moreover, in data set [3], the half-life is 4.9 h. This molecule came in with an area under the curve (AUC) in [4] of 1000 ng·h/mL. The molecule further came in with a Cmax in [5] of 315 ng/mL. The Vd in data set [6] stood at 5.6. The molecule also had a bioavailability in data set [7] of 23%. Also, the time to peak (Tmax) in [8] was 0.17 h. In addition, the Activity in data set [9] was 220%.

Turning to `CN1C[C@H](C(=O)Nc2ccccc2F)[C@@H](c2ccc(/C=C/C(=O)Nc3ccccc3N)cc2)C1` (racemic), the CLhep predicted at 1 µM is 67 mL/min/kg in data set [1] and 10 mL/min/kg in data set [10]. Besides, the Activity in [9] amounted to 170%.

For `Cc1cccc(NC(=O)[C@H]2CN(C)C[C@@H]2c2ccc(/C=C/C(=O)Nc3ccccc3N)cc2)c1` (racemic), the results for the CLhep predicted at 1 µM in data set [1] and in data set [10] were 74 mL/min/kg and 14 mL/min/kg, respectively. For the same molecule, the Activity in [9] turned out to be 350%.

Regarding `Nc1ccccc1NC(=O)/C=C/c1ccc([C@H]2CN(C3COC3)C[C@@H]2C(=O)Nc2ccc(Cl)cc2)cc1` (racemic), the CLhep predicted at 1 µM in [1] is 42 mL/min/kg; in [10] it was 13 mL/min/kg. In addition, the Activity in [9] was 90%.

In the case of `CN1C[C@H](C(=O)Nc2ccc(Cl)cc2)[C@@H](c2cnc(/C=C/C(=O)Nc3ccccc3N)cn2)C1` (racemic), the CLhep predicted at 1 µM in data set [1] is 25 mL/min/kg; in data set [10] it was 11 mL/min/kg. Further, the Activity in [9] was greater than 300%.

Turning to `CN1C[C@H](C(=O)Nc2ccccn2)[C@@H](c2ccc(/C=C/C(=O)Nc3ccccc3N)cc2)C1` (racemic), the CLhep predicted at 1 µM in data set [1] was 40 mL/min/kg; in [10] it was 8 mL/min/kg. The Activity in [9] was found to be 140%.

As to `CN1C[C@H](C(=O)Nc2ccc(F)c(Cl)c2)[C@@H](c2ccc(/C=C/C(=O)Nc3ccccc3N)cc2)C1` (racemic), the CLhep predicted at 1 µM in data set [1] was 34 mL/min/kg; in data set [10] it was 15 mL/min/kg. Also, the Activity in [9] is 180%.
